Experimental data: ChEMBL document CHEMBL4118021, “Studies of TAK1-centered polypharmacology with novel covalent TAK1 inhibitors” (Bioorg Med Chem, 2017)
One block for each compound: values may come before it. Activity calls are given as the source filed them. The calls are words filed in the database; no cut-off is given here.

Tests used:
[1] = molecular target: T1, Dual specificity mitogen-activated protein kinase kinase 6 (Homo sapiens) (UniProt P52564); assay: Binding affinity to MAP2K6 in human NCI-H23 cells at 1 uM by mass spectrometry based pull down assay; assay type: cell-based
T1 sequence (whole entry): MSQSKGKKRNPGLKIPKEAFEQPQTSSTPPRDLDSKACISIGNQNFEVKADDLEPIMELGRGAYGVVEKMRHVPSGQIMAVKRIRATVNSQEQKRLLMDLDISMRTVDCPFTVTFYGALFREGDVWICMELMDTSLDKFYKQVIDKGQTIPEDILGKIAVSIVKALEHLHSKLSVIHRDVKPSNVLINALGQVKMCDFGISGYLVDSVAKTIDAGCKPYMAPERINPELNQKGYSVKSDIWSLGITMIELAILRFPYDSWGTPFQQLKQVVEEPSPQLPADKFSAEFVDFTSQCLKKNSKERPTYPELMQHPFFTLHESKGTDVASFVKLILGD

Agrin (Homo sapiens) = Agrin (Homo sapiens) (UniProt O00468); assay: Binding affinity to AGRN in human NCI-H358 cells at 1 uM by mass spectrometry based pull down assay; assay type: cell-based
Agrin (Homo sapiens), sequence (O00468 whole entry): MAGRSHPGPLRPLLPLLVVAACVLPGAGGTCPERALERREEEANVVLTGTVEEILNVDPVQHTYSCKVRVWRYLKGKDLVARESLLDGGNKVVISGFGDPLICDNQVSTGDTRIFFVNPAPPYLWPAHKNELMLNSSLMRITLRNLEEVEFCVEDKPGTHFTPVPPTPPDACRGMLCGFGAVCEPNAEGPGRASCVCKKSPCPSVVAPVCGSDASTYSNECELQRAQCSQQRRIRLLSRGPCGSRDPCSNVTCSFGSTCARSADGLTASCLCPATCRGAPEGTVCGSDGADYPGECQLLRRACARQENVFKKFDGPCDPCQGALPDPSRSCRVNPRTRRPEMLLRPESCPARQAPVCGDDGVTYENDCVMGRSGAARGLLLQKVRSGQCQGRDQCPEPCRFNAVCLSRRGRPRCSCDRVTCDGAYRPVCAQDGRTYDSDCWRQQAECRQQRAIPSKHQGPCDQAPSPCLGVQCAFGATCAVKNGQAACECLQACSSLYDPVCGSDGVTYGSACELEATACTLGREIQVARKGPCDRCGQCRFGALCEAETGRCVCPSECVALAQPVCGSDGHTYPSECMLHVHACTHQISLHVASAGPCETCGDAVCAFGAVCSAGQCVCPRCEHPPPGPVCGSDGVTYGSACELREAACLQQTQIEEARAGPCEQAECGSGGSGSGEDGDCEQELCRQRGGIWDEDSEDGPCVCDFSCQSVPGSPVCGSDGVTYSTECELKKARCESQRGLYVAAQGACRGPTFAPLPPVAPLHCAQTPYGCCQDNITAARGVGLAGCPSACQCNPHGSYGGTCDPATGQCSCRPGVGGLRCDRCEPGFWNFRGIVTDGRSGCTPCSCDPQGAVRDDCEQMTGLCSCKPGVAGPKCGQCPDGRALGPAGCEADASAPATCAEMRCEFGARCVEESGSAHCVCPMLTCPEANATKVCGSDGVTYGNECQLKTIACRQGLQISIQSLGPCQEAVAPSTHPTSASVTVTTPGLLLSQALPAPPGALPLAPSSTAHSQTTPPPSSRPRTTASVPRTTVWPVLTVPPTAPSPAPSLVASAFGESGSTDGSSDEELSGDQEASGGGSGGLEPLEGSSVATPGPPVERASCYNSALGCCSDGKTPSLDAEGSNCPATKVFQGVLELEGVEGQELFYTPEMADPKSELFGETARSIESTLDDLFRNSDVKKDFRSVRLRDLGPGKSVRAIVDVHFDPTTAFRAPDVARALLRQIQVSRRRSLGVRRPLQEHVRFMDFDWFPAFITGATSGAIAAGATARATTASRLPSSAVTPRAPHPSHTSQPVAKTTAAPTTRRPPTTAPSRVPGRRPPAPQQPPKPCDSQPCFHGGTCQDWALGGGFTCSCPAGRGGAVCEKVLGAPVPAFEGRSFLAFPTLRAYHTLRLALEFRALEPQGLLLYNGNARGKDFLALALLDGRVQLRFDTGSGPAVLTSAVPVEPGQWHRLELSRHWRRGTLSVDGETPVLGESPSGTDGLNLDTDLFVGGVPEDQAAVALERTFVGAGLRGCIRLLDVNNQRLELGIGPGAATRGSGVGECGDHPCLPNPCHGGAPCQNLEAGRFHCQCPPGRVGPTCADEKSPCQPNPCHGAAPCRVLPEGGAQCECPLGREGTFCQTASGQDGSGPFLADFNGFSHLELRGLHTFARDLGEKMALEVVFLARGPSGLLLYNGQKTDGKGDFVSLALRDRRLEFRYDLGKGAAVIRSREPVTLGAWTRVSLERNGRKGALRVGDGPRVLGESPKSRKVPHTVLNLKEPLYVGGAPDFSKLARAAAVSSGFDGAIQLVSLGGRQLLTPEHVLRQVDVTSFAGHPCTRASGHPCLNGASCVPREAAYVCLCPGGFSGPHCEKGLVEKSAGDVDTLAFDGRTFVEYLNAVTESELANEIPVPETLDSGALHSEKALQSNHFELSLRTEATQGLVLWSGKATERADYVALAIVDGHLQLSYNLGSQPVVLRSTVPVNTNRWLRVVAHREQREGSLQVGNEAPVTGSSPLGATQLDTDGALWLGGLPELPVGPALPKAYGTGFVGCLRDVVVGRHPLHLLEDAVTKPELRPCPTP
Outline: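 NCI-H23 or NCI-H358 cells were grown and lysed. Lysates were incubated overnight at 4 °C with 1 μM biotinylated covalent probe or DMSO, then pulled down on streptavidin beads. Proteins were run on polyacrylamide gels and stained with Coomassie. Bands were excised, digested and identified by mass spectrometry.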

[2] = molecular target: T2, Non-receptor tyrosine-protein kinase TNK1 (Homo sapiens) (UniProt Q13470); assay: Binding affinity to TNK1 in human NCI-H358 cells at 1 uM by mass spectrometry based pull down assay; assay type: cell-based
T2 sequence (whole entry): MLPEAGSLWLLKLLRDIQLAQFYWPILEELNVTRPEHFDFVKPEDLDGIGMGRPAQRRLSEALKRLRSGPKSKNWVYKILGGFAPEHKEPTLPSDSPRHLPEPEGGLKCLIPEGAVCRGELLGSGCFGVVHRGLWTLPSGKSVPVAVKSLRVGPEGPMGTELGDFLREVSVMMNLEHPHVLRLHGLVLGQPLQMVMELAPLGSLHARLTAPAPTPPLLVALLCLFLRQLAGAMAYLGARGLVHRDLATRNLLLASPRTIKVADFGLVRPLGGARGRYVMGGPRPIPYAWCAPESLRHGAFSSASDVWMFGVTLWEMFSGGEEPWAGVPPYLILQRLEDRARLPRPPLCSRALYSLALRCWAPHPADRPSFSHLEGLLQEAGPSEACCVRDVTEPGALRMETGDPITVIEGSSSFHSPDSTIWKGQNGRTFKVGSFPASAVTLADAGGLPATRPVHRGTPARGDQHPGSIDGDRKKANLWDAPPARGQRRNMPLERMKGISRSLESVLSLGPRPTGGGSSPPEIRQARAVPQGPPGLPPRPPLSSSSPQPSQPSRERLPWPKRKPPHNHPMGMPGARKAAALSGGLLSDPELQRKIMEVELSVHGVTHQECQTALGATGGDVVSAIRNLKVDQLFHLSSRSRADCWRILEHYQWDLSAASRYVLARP

[3] = molecular target: ATP synthase F(1) complex subunit gamma, mitochondrial (Homo sapiens) (UniProt P36542); assay: Binding affinity to ATP5C1 in human NCI-H358 cells at 1 uM by mass spectrometry based pull down assay; assay type: cell-based
[4] = molecular target: Trifunctional enzyme subunit alpha, mitochondrial (Homo sapiens) (UniProt P40939); assay: Binding affinity to HADHA in human NCI-H358 cells at 1 uM by mass spectrometry based pull down assay; assay type: cell-based
NCI-H23 = assay: Binding affinity to NDUFS7 in human NCI-H23 cells at 1 uM by mass spectrometry based pull down assay; assay type: cell-based
[5] = molecular target: Dual specificity mitogen-activated protein kinase kinase 2 (Homo sapiens) (UniProt P36507); assay: Binding affinity to MAP2K2 in human NCI-H358 cells at 1 uM by mass spectrometry based pull down assay; assay type: cell-based
[6] = molecular target: Inter-alpha-trypsin inhibitor heavy chain H2 (Homo sapiens) (UniProt P19823); assay: Binding affinity to ITIH2 in human NCI-H358 cells at 1 uM by mass spectrometry based pull down assay; assay type: cell-based
[7] = molecular target: Apoptosis regulator BAX (Homo sapiens) (UniProt Q07812); assay: Binding affinity to BAX in human NCI-H23 cells at 1 uM by mass spectrometry based pull down assay; assay type: cell-based
[8] = molecular target: Nuclear receptor-binding factor 2 (Homo sapiens) (UniProt Q96F24); assay: Binding affinity to NRBF2 in human NCI-H23 cells at 1 uM by mass spectrometry based pull down assay; assay type: cell-based
[9] = molecular target: Prostaglandin reductase 1 (Homo sapiens) (UniProt Q14914); assay: Binding affinity to PTGR1 in human NCI-H23 cells at 1 uM by mass spectrometry based pull down assay; assay type: cell-based
[10] = molecular target: Pyrroline-5-carboxylate reductase 1, mitochondrial (Homo sapiens) (UniProt P32322); assay: Binding affinity to PYCR1 in human NCI-H358 cells at 1 uM by mass spectrometry based pull down assay; assay type: cell-based
[11] = molecular target: Protein CIP2A (Homo sapiens) (UniProt Q8TCG1); assay: Binding affinity to KIAA1524 in human NCI-H23 cells at 1 uM by mass spectrometry based pull down assay; assay type: cell-based
[12] = molecular target: Phosphoglycerate kinase 1 (Homo sapiens) (UniProt P00558); assay: Binding affinity to PGK1 in human NCI-H358 cells at 1 uM by mass spectrometry based pull down assay; assay type: cell-based
[13] = molecular target: Multifunctional protein CAD (Homo sapiens) (UniProt P27708); assay: Binding affinity to CAD in human NCI-H23 cells at 1 uM by mass spectrometry based pull down assay; assay type: cell-based
Multifunctional protein CAD (Homo sapiens), sequence (P27708 whole entry): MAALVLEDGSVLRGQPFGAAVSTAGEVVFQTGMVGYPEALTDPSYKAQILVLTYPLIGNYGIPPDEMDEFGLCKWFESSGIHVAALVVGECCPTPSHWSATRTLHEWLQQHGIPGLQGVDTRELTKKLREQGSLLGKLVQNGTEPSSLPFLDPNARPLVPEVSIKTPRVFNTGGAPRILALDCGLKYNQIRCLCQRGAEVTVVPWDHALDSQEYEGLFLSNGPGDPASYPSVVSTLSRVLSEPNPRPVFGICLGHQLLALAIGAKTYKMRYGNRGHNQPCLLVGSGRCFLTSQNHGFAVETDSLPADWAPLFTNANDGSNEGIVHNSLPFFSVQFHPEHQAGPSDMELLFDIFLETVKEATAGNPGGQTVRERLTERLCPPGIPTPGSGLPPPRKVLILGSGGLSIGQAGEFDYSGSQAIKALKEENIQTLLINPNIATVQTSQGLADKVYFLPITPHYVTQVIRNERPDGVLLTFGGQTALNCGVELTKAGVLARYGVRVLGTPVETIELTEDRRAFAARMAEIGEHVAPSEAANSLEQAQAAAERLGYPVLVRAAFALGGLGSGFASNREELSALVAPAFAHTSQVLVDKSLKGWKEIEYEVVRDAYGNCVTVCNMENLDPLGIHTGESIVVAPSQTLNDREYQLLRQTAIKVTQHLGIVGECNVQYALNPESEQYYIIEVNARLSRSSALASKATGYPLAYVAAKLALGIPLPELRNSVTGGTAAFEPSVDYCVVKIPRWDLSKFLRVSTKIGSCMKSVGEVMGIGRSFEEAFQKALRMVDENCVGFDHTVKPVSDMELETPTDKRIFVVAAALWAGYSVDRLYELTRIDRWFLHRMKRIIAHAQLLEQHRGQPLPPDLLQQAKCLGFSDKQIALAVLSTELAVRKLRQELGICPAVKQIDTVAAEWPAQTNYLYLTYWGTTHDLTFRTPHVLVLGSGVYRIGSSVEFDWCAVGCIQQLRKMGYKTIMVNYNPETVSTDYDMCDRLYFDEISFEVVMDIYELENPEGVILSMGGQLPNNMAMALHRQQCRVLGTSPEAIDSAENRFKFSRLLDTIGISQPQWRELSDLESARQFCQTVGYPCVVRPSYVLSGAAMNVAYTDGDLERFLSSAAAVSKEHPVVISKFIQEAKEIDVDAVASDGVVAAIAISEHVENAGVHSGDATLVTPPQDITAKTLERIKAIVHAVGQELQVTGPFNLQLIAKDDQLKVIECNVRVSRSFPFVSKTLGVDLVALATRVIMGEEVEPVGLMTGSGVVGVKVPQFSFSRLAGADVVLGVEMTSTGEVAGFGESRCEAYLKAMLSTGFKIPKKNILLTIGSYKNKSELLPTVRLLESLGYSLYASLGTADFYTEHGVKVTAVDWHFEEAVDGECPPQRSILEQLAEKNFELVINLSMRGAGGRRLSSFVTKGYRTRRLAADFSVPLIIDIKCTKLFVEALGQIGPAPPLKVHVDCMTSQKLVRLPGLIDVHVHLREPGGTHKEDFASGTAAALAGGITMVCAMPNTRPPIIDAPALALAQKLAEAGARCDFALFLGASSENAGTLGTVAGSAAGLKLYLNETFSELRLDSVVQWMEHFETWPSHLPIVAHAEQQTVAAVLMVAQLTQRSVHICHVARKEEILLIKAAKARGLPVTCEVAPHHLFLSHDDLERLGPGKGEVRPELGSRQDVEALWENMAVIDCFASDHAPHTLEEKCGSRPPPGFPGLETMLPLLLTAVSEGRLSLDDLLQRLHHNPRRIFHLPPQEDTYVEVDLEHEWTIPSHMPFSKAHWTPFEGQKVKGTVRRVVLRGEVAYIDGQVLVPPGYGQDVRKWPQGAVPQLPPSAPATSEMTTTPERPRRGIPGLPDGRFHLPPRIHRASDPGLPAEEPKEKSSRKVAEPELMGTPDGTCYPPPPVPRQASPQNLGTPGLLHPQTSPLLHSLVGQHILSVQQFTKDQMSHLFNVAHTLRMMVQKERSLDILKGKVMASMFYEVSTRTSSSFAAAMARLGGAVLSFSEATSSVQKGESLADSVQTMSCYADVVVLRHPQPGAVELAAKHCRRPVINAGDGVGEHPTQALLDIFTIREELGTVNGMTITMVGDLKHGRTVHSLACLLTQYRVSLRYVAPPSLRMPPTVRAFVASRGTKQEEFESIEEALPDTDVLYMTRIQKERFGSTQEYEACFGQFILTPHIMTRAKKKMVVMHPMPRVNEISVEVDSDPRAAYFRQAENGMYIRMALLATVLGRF

[14] = molecular target: Pyruvate dehydrogenase E1 component subunit beta, mitochondrial (Homo sapiens) (UniProt P11177); assay: Binding affinity to PDHB in human NCI-H23 cells at 1 uM by mass spectrometry based pull down assay; assay type: cell-based
[15] = molecular target: Serine/threonine-protein phosphatase PP1-alpha catalytic subunit (Homo sapiens) (UniProt P62136); assay: Binding affinity to PPP1CA in human NCI-H23 cells at 1 uM by mass spectrometry based pull down assay; assay type: cell-based
Serine/threonine-protein phosphatase PP1-alpha catalytic subunit (Homo sapiens), sequence (P62136 whole entry): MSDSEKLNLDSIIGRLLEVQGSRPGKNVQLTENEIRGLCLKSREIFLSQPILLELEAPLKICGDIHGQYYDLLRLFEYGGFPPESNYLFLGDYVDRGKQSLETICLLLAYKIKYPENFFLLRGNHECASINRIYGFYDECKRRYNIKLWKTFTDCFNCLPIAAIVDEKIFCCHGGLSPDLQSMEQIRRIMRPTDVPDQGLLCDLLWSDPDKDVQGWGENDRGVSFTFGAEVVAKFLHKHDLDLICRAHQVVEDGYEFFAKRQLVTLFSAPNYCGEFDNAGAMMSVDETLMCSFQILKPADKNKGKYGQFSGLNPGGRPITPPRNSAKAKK

[16] = molecular target: Signal transducer and activator of transcription 1-alpha/beta (Homo sapiens) (UniProt P42224); assay: Binding affinity to STAT1 in human NCI-H23 cells at 1 uM by mass spectrometry based pull down assay; assay type: cell-based
[17] = molecular target: Tyrosine-protein phosphatase non-receptor type 1 (Homo sapiens) (UniProt P18031); assay: Binding affinity to PTPN1 in human NCI-H23 cells at 1 uM by mass spectrometry based pull down assay; assay type: cell-based
[18] = molecular target: Activin receptor type-1 (Homo sapiens) (UniProt Q04771); assay: Inhibition of human ACVR1 (188 to 509 residues) expressed in bacterial expression system assessed as enzyme activity at 1 uM by KINOMEScan assay relative to control; parameters: scale not given: the % may be the effect or the level left
Activin receptor type-1 (Homo sapiens), sequence (Q04771 whole entry, the tested form may be a part): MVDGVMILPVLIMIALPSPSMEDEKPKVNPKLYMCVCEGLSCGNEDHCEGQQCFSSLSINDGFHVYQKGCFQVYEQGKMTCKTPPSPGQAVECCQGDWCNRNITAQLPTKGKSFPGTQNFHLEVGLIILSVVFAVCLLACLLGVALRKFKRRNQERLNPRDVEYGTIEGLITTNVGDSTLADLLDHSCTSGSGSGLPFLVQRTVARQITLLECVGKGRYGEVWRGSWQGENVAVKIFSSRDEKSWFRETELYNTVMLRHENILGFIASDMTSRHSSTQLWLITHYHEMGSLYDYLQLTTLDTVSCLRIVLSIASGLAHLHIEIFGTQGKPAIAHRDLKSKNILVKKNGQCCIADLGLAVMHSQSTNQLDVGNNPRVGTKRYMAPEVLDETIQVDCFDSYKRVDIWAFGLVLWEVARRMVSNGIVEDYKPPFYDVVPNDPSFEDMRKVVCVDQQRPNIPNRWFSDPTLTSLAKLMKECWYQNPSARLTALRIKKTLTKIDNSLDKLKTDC
Outline: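 In vitro ATP-site competition binding assay (KinomeScan) across a panel of 456 kinases. Compound was tested at 1 and 10 μM. The read-out is the binding inhibition score relative to control.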

[19] = molecular target: Vascular endothelial growth factor receptor 1 (Homo sapiens) (UniProt P17948); assay: Inhibition of human FLT1 (781 to 1239 residues) expressed in bacterial expression system assessed as enzyme activity at 10 uM by KINOMEScan assay relative to control; parameters: scale not given: the % may be the effect or the level left
Outline: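 In vitro ATP-site competition binding assay across a panel of 456 kinases, with compound tested at 1 and 10 μM.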

Activity [1]: Active
Activity (Agrin (Homo sapiens)): Active
Activity [2]: Active
Activity [3]: Active
Activity [4]: Active
Activity [5]: Active
Activity [6]: Active
Activity [7]: Active
Activity [8]: Active
Activity [9]: Active
Activity [10]: Active
Activity [11]: Active
Activity [12]: Active
Activity [13]: Active
Activity [14]: Active
Activity [15]: Active
Activity [16]: Active
Activity [17]: Active
SMILES: C=CC(=O)Nc1ccccc1Nc1nc(Nc2ccc(N3CCN(CCOCCOCCOCCNC(=O)CCCC[C@@H]4SC[C@@H]5NC(=O)N[C@@H]54)CC3)cc2)ncc1Cl
Activity (NCI-H23): Active

SMILES: COc1cc(O)c2c(c1)/C=C/C[C@H](O)[C@H](O)C(=O)/C=C\C[C@H](C)OC2=O
Activity [18]: 21%
Activity [19]: 0.5%
